According to article PMC8524144 (International Journal of Pharmaceutics: X, 2021):

Columns and labels:
[1] = test system: elastase; settings: ref Werle et al. (2006); cited from earlier work
[2] = test system: aminopeptidase N; settings: ref Werle et al. (2006); cited from earlier work
[3] = test system: trypsin; settings: ref Werle et al. (2006); cited from earlier work
[4] = test system: pepsin; settings: ref Werle et al. (2006); cited from earlier work
[5] = test system: chymotrypsin; settings: ref Werle et al. (2006); cited from earlier work
[6] = In vitro stability of hPTH; assay type: physicochemical
Summary of the method: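 Peptide (1.0 mg teriparatide acetate per mL in 50 mM Tris, pH 6.5, no SBTI) mixed 1:1 with enzyme-free Tris buffer and incubated at 37 °C with shaking. Samples were taken at 2, 5, 10, 15, 30 and 60 min and quenched with an equal volume of 0.5% TFA. A zero-time mix served as 100%. Peptide was measured by C18 HPLC-UV. Run in duplicate.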

[7] = test system: membrane-bound peptidases; settings: ref Werle et al. (2006); cited from earlier work
[8] = SBTI at the levels found in the tested formulations; ref Hernández-Ledesma and Hsieh, 2017; Burshtein et al. 2018b; cited from earlier work
[9] = 50 mM Tris buffer without protease, pH 6.5

remaining at 0.25 h, 0.5 mg/mL [6, 9] [%]	remaining at 0.5 h, 0.5 mg/mL [6, 9] [%]	remaining at 1 h, 0.5 mg/mL [6, 9] [%]	stability of hPTH(1–34) alone ([6]; no protease, no SBTI, 50 mM Tris buffer pH 6.5, 37 °C, HPLC-UV, n = 2)	Molecule	effect of elastase on the degradation of hPTH(1–34) [1]	effect of aminopeptidase N on the degradation of hPTH(1–34) [2]	degradation by GIT protease trypsin [3]	degradation by GIT protease pepsin [4]	degradation by GIT protease chymotrypsin [5]	effect of membrane-bound peptidases on the degradation of hPTH(1–34) [7]	tolerability in human trials [8]
100	100	100	stable for at least one hour	CC[C@H](C)[C@H](NC(=O)[C@H](CCC(=O)O)NC(=O)[C@H](CO)NC(=O)[C@@H](NC(=O)[C@@H](N)CO)C(C)C)C(=O)N[C@@H](CCC(N)=O)C(=O)N[C@@H](CC(C)C)C(=O)N[C@@H](CCSC)C(=O)N[C@@H](Cc1cnc[nH]1)C(=O)N[C@@H](CC(N)=O)C(=O)N[C@@H](CC(C)C)C(=O)NCC(=O)N[C@@H](CCCCN)C(=O)N[C@@H](Cc1cnc[nH]1)C(=O)N[C@@H](CC(C)C)C(=O)N[C@@H](CC(N)=O)C(=O)N[C@@H](CO)C(=O)N[C@@H](CCSC)C(=O)N[C@@H](CCC(=O)O)C(=O)N[C@@H](CCCN=C(N)N)C(=O)N[C@H](C(=O)N[C@@H](CCC(=O)O)C(=O)N[C@@H](Cc1c[nH]c2ccccc12)C(=O)N[C@@H](CC(C)C)C(=O)N[C@@H](CCCN=C(N)N)C(=O)N[C@@H](CCCCN)C(=O)N[C@@H](CCCCN)C(=O)N[C@@H](CC(C)C)C(=O)N[C@@H](CCC(N)=O)C(=O)N[C@@H](CC(=O)O)C(=O)N[C@H](C(=O)N[C@@H](Cc1cnc[nH]1)C(=O)N[C@@H](CC(N)=O)C(=O)N[C@@H](Cc1ccccc1)C(=O)O)C(C)C)C(C)C [hPTH(1–34), teriparatide]	very limited effect	very limited effect	rapidly degraded	rapidly degraded	rapidly degraded	very limited effect	–
–	–	–	–	soybean trypsin inhibitor [SBTI]	–	–	–	–	–	–	well tolerated
